Test results from ChEMBL document CHEMBL4376900, “Structure-Activity Relationship of Antischistosomal Ozonide Carboxylic Acids” (J Med Chem, 2020).
Values after ≈ are worked out from the molar mass of the structure shown.

How the values were obtained:
[1] = Kinetic solubility in pH 2.0 0.01M HCl buffer incubated for 30 mins by nephelometry; assay type: physicochemical; settings: read-out: Kinetic_solubility
Summary of the method: (§1)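 DMSO stocks (10 mg/mL) diluted into pH 6.5 phosphate buffer or 0.01 M HCl (about pH 2.0) at 1% final DMSO. After 30 min, a solubility range was determined by nephelometry.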

[2] = Partition coefficient, logD of the compound at pH 7.4 by HPLC analysis; assay type: physicochemical; settings: octanol/water
[3] = Kinetic solubility in pH 6.5 phosphate buffer incubated for 30 mins by nephelometry; assay type: physicochemical; settings: read-out: Kinetic_solubility; summary of the method: as §1
Schistosoma mansoni = experiment: Antischistosomal activity against Schistosoma mansoni infected in NMRI mouse assessed as reduction in total adult worm burden at 400 mg/kg, po administered as single dose starting on day 49 post-infection and measured at 28 days post treatment relative to control; assay type: functional; set-up: scale not given: the % may be the effect or the level left
Albumin = Albumin (Homo sapiens, UniProt P02768); experiment: Protein binding to human albumin by HPLC analysis; assay type: ADME; settings: isolated protein
Albumin, sequence (P02768 whole entry): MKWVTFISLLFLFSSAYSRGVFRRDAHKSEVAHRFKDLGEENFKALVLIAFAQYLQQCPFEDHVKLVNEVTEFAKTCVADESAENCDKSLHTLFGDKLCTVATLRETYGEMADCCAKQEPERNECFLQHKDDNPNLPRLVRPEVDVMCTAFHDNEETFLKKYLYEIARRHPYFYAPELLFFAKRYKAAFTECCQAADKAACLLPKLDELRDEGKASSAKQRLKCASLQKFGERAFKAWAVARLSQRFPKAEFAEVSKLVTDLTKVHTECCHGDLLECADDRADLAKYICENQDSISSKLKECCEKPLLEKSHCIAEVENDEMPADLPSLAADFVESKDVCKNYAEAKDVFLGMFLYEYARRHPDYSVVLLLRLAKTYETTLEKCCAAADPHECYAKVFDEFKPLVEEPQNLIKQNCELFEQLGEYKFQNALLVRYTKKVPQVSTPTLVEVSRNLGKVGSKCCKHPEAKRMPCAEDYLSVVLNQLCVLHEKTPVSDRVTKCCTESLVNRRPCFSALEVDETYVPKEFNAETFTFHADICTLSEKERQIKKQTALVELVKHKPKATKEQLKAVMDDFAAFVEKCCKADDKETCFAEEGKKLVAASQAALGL
Summary of the method: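 Binding estimated chromatographically using a gradient HPLC method derived from the Valko approach.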

[4] = Intrinsic clearance in human liver microsomes in presence of NADPH-regenerating system incubated over 60 mins; assay type: ADME, Microsome; settings: read-out: CLH
Summary of the method: (§2)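 Compounds incubated at 37 °C with liver microsomes at 0.4 mg/mL protein. Reaction started by adding an NADPH-regenerating system and quenched with acetonitrile containing diazepam internal standard at several time points over 60 min. No-NADPH controls were quenched at 2, 30 and 60 min.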

[5] = Intrinsic clearance in mouse liver microsomes in presence of NADPH-regenerating system incubated over 60 mins; assay type: ADME, Microsome; settings: read-out: CLH; summary of the method: as §2
[6] = Cytotoxicity in human HC04 assessed as reduction in cell viability up to 50 uM incubated for 24 hrs by Alamar blue sye based assay
Summary of the method: (§3)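 Cells maintained in D10 medium were grown to confluence, then exposed to increasing compound concentrations (0–100 μM) for 24 h. Alamar blue (10 mM) was then added for 4 h, and viability was read as fluorescence.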

U2OS = experiment: Cytotoxicity in human U2OS assessed as reduction in cell viability up to 50 uM incubated for 24 hrs by Alamar blue sye based assay; summary of the method: as §3
HEK-293T = experiment: Cytotoxicity in human HEK293T assessed as reduction in cell viability up to 50 uM incubated for 24 hrs by Alamar blue sye based assay; summary of the method: as §3
HFF = experiment: Cytotoxicity in HFF assessed as reduction in cell viability up to 50 uM incubated for 24 hrs by Alamar blue sye based assay; settings: human; summary of the method: as §3

Row | Compound | solubility kinetic at 0.5 h [1] | logD [2] | solubility kinetic at 0.5 h [3] | Activity (Schistosoma mansoni) | PPB (Albumin) | microsomal CLint [4] | microsomal CLint [5] | Activity [6] | Activity (U2OS) | Activity (HEK-293T) | Activity (HFF)
1 | O=C(O)COc1ccc([C@H]2CC[C@]3(CC2)OOC2(O3)C3CC4CC2CC(C3)C4=O)cc1 (some centres not stated) | 50 to 100 µg/mL (≈ 117 to 233 µM) | 1.9 | < 1.6 µg/mL | 24% | 97.8% |  |  |  |  |  | 
2 | O=C(O)CCCCOc1ccc([C@H]2CC[C@]3(CC2)OOC2(O3)C3CC4CC(C3)CC2C4)cc1 (some centres not stated) | < 1.6 µg/mL | 4 | < 1.6 µg/mL | 51% | > 99.5% | < 7 µL/min/mg | 13 µL/min/mg |  |  |  | 
3 | CS(=O)(=O)O.NC1C2CC3CC1CC(C2)C31OO[C@]2(CC[C@@H](c3ccc(OCC(=O)O)cc3)CC2)O1 (some centres not stated) | < 1.6 µg/mL | 1.4 | 6.3 to 12.5 µg/mL | 30% | 94.2% | 13 µL/min/mg | 8 µL/min/mg |  |  |  | 
4 | CCOC(=O)COc1ccc([C@H]2CC[C@]3(CC2)OOC2(O3)C3CC4CC(C3)CC2C4)cc1 (some centres not stated) | < 0.78 µg/mL | > 5.3 | < 1.6 µg/mL | 60% | 98.9% |  |  |  |  |  | 
5 | O=C(O)c1cc([C@H]2CC[C@]3(CC2)OOC2(O3)C3CC4CC(C3)CC2C4)ccc1O (some centres not stated) | > 100 µg/mL | 3 | < 1.6 µg/mL | 36% |  | 108 µL/min/mg | 20 µL/min/mg |  |  |  | 
6 | CS(=O)(=O)O.O=C(O)CNCc1ccc([C@H]2CC[C@]3(CC2)OOC2(O3)C3CC4CC(C3)CC2C4)cc1 (some centres not stated) | < 6.3 µg/mL | 3.3 | < 12.5 µg/mL | 90% | 97.6% | < 7 µL/min/mg | 10 µL/min/mg | Non-Toxic | Non-Toxic | Non-Toxic | Non-Toxic
7 | CS(=O)(=O)O.CS(=O)(=O)O.O=C(O)CNCc1ccc([C@H]2CC[C@]3(CC2)OOC2(O3)C3CC4CC2CC(C3)N4)cc1 (some centres not stated) | 50 to 100 µg/mL | 1.6 | > 100 µg/mL | 41% |  | < 7 µL/min/mg | < 7 µL/min/mg |  |  |  | 
8 | CC(=O)NC1C2CC3CC1CC(C2)C31OO[C@]2(CC[C@@H](c3ccc(OCC(=O)O)cc3)CC2)O1 (some centres not stated) | 12.5 to 25 µg/mL (≈ 26.5 to 53 µM) | 1.8 | 3.1 to 6.3 µg/mL (≈ 6.57 to 13.4 µM) | 0% | 98.2% | 10 µL/min/mg | < 7 µL/min/mg |  |  |  | 
9 | O=C(O)CN1CCC(Oc2ccc([C@H]3CC[C@]4(CC3)OOC3(O4)C4CC5CC(C4)CC3C5)cc2)CC1 (some centres not stated) |  |  |  | 75% |  | < 7 µL/min/mg | < 7 µL/min/mg | Non-Toxic | Non-Toxic | Non-Toxic | Non-Toxic
10 | O=C([O-])C1CCN(CCOc2ccc([C@H]3CC[C@]4(CC3)OOC3(O4)C4CC5CC(C4)CC3C5)cc2)CC1.[Na+] (some centres not stated) | < 1.6 µg/mL | 3.8 | 3.1 to 6.3 µg/mL | 0% | 98% | < 7 µL/min/mg | 9 µL/min/mg |  |  |  | 
11 | CC(C)(Oc1ccc([C@H]2CC[C@]3(CC2)OOC2(O3)C3CC4CC(C3)CC2C4)cc1)C(=O)O (some centres not stated) | 3.1 to 6.3 µg/mL (≈ 7 to 14.2 µM) | 3.1 | < 1.6 µg/mL | 48% | > 99.5% | < 7 µL/min/mg | 7 µL/min/mg |  |  |  | 
12 | CS(=O)(=O)NC(=O)COc1ccc([C@H]2CC[C@]3(CC2)OOC2(O3)C3CC4CC(C3)CC2C4)cc1 (some centres not stated) | 6.3 to 12.5 µg/mL (≈ 12.8 to 25.4 µM) | 3 | < 1.6 µg/mL | 53% |  | < 7 µL/min/mg | 12 µL/min/mg |  |  |  | 
13 | O=C(O)CCCOc1ccc([C@H]2CC[C@]3(CC2)OOC2(O3)C3CC4CC(C3)CC2C4)cc1 (some centres not stated) | < 1.6 µg/mL | 3.6 | < 3.1 µg/mL | 55% | > 99.5% | < 7 µL/min/mg | 8 µL/min/mg |  |  |  | 
14 | O=C(O)COc1ccc([C@H]2CC[C@]3(CC2)OOC2(O3)C3CC4CC(C3)CC2C4)cc1C(=O)O (some centres not stated) | > 100 µg/mL | 1.9 | < 3.1 µg/mL | 0% | 99.1% | < 7 µL/min/mg | 8 µL/min/mg |  |  |  | 
15 | O=C(O)COc1ccc([C@H]2CC[C@]3(CC2)OOC2(O3)C3CC4CC2CC(C3)C4O)cc1 (some centres not stated) | 25 to 50 µg/mL (≈ 58.1 to 116 µM) | 1.7 | < 1.6 µg/mL | 14% | 98.5% | < 7 µL/min/mg | < 7 µL/min/mg |  |  |  | 
16 | O=C(O)c1cccc([C@H]2CC[C@]3(CC2)OOC2(O3)C3CC4CC(C3)CC2C4)c1 (some centres not stated) | < 1.6 µg/mL | 3 | < 1.6 µg/mL | 63% | 98.9% | 12 µL/min/mg | 30 µL/min/mg |  |  |  | 
17 | O=C(O)CNC(=O)COc1ccc([C@H]2CC[C@]3(CC2)OOC2(O3)C3CC4CC(C3)CC2C4)cc1 (some centres not stated) | < 3.1 µg/mL | 3 | 12.5 to 25 µg/mL (≈ 26.5 to 53 µM) | 76% | 98.5% | < 7 µL/min/mg |  | Non-Toxic | Non-Toxic | Non-Toxic | Non-Toxic
18 | O=C(O)COc1c(Cl)cc([C@H]2CC[C@]3(CC2)OOC2(O3)C3CC4CC(C3)CC2C4)cc1Cl (some centres not stated) | 3.1 to 6.3 µg/mL (≈ 6.41 to 13 µM) | 3.3 | < 3.1 µg/mL | 32% |  |  |  |  |  |  | 
19 | CS(=O)(=O)O.O=C(O)COc1ccc([C@H]2CC[C@]3(CC2)OOC2(O3)C3CC4CC2CC(C3)N4)cc1 (some centres not stated) | < 1.6 µg/mL | 1.3 | 3.1 to 6.3 µg/mL | 29% |  | 35 µL/min/mg | 27 µL/min/mg |  |  |  | 
20 | CS(=O)(=O)O.O=C(O)C1CN(Cc2ccc([C@H]3CC[C@]4(CC3)OOC3(O4)C4CC5CC(C4)CC3C5)cc2)C1 (some centres not stated) | < 1.6 µg/mL |  | 6.3 to 12.5 µg/mL | 43% |  | 7 µL/min/mg | 10 µL/min/mg |  |  |  | 
21 | O=C(O)COc1ccc([C@H]2CC[C@]3(CC2)OOC2(O3)C3CC4CC2CC(C3)C4(F)F)cc1 (some centres not stated) | 12.5 to 25 µg/mL (≈ 27.7 to 55.5 µM) | 2.9 | < 1.6 µg/mL | 57% | 99.4% | 23 µL/min/mg | 130 µL/min/mg |  |  |  | 
22 | C[C@H]1[C@@H](O)O[C@@H]2O[C@@]3(C)CC[C@H]4[C@H](C)CC[C@@H]1[C@@]24OO3 [ARTENIMOL] |  |  |  | 66% |  |  |  |  |  |  | 
